# Bioassay records: PubChem BioAssay, Sanford-Burnham Center for Chemical Genomics
# SUMO1 PPI mod – alters human SUMO1 binding to SIM partners; P63165; AID 602429; SUMO1 binding to a labelled peptide, TR-FRET, 1 h; inhibition, % at 20 µM; 0.33% of 360,000 active; in the data active = inhibition above about 37%
# Scp-1 inhibitor – blocks human Scp-1 phosphatase activity; 0.88% of 340,000 active; Recombinant Scp1, phosphopeptide, malachite green phosphate absorbance; Q9GZU7; inhibition, % at 20 µM;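 active = inhibition above about 50% at 20 µM, limit read from the data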;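 note: plate controls were DMSO wells with enzyme for no effect and wells lacking enzyme for full effect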
#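 Material: truncated SCP-1 phosphatase (76-261aa) / Buffer or medium: 50 mM Tris acetate pH 5.5, 0.005% Tween-20, 10 mM MgCl2 / Compound dosing: one concentration, 20 µM, with 1.0% DMSO / Incubation: 45 min room-temperature reaction, 5 min colour, 30 min stabiliser / Detection: colorimetric free-phosphate detection, absorbance 630 nm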
# LMPTP inh – LMPTP (human) inhibition. P24666. recombinant LMPTP-A, OMFP fluorogenic substrate, fluorescence intensity. inhibition, % at 20 µM. 0.22% of 360,000 active;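 active = compounds that cut the enzyme signal by at least half of the control window in the single-dose screen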;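 note: plate controls were DMSO wells with enzyme plus substrate for no effect and substrate without enzyme for full effect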
#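 material = LMPTP-A | quantity = 0.625 nM enzyme | reagent = OMFP substrate, 400 µM final | buffer or medium = Bis-Tris pH 6.0, DTT, detergent | detection = endpoint fluorescence intensity from OMFP dephosphorylation | dosing = single 20 µM dose | read-out basis = % inhibition relative to no-enzyme and uninhibited control wells | control set = no-enzyme and uninhibited controls | timing = 50 min at room temperature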
# NadD inh – inhibitors of Staphylococcus aureus NadD; purified NadD enzyme, colorimetric absorbance read-out; inhibition, % at 20 µM; 0.78% of 360,000 active; in the data active = inhibition above about 26%
# STEP inh – inhibitors of human striatal-enriched phosphatase STEP | P54829 | recombinant STEP, OMFP fluorogenic substrate, fluorescence | inhibition, % at 20 µM | 0.25% of 360,000 active | AID 588621;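 active = inhibition at 20 µM, scaled per plate between control wells, above about 37%, limit read from the data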;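 note: 0% = DMSO with enzyme and substrate and 100% = substrate only without enzyme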
# Target sequence (P54829 whole entry, looked up): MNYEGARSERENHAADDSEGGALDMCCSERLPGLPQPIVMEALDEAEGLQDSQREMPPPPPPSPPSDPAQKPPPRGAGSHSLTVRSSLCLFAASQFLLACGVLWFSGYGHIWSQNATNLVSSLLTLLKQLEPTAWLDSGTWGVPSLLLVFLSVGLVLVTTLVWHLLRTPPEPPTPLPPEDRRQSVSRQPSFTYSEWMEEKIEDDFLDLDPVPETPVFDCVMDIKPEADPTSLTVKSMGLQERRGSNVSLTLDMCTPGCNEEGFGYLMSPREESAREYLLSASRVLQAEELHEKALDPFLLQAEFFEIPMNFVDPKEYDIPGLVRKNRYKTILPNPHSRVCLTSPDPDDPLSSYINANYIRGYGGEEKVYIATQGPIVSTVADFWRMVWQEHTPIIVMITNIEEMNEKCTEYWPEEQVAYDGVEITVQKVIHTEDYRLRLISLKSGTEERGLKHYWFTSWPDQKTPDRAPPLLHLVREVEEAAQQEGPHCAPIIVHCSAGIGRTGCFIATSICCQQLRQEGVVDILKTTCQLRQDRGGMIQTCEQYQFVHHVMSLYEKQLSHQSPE
#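 System: STEP phosphatase, cell-free reaction; Buffer or medium: Bis-Tris pH 6.0 buffer with DTT, detergent; Incubation: 20 min at room temperature, dark; Measured by: fluorescence, 480/540 nm.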
# DNMT1 inh – blocks human DNA methyltransferase DNMT1; inhibition (reported as % activation of signal), % at 10 µM; DNMT1 molecular beacon, Hinp1I cleavage, fluorescence; 0.83% of 360,000 active; in the data active = inhibition above about 50%
# The depositor's hits bear a star; · = no result shown; ! = not active in a repeat. A selection: hits, their analogues and other compounds. The true share with any hit is near 2.3%.
SMILES,SUMO1 PPI mod,Scp-1 inhibitor,LMPTP inh,NadD inh,STEP inh,DNMT1 inh
CCC1(c2ccccc2)NC(=O)N(CC(=O)Nc2cc(S(=O)(=O)N3CCCCC3)ccc2OC(C)C)C1=O (centres undefined),0,-5,2,2,1,-6
O=C1Nc2ccccc2C1(c1ccccc1)c1ccccc1,-3,-17,0,-6,-3,-3
Cc1ccc(NC(=O)CSc2nc3ccccc3c3nc(CCc4c(C)n[nH]c4C)nn23)cc1F,43*,-1,-2,0,-13,-20
COc1ccc(C(O)c2ncc(-c3ccccc3F)[nH]2)cc1 (centres undefined),12,·,0,-11,1,51*
Cc1csc(NC(=O)c2ccc(Br)s2)n1,1,77*,0,0,-1,-1
COc1ccc(OC)c(-c2csc(NC(=O)COC(=O)c3ccc(NC(=O)CC#N)cc3)n2)c1,13,-7,5,48*,0,22
COc1ccc(OC)c(/C=C2\S/C(=N/NC(=O)c3ccc4ccccc4c3)NC2=O)c1,21,-3,7,70*,2,0
Cc1ccc(S(=O)(=O)c2c(N)n(CCC(C)C)c3nc4ccccc4nc23)cc1,42*,-1,6,17,2,29
Cc1ccc(NC(=O)c2nc[nH]c2C(=O)NCCN(CCNC(=O)c2[nH]cnc2C(=O)Nc2ccc(C)cc2)CCNC(=O)c2[nH]cnc2C(=O)Nc2ccc(C)cc2)cc1,1,2,1,38*,-4,-38
CCC1Nc2ncnc(N3CCc4ccccc4C3)c2N(Cc2ccc(Cl)cc2)C1=O (centres undefined),5,11,-2,27,1,-16
CCS(=O)(=O)N1Cc2ccccc2CC1C(=O)N(C)CC(=O)Nc1cccc(F)c1 (centres undefined),-26,-10,-11,1,-2,-5
O=C(Nc1cc(C(=O)Nc2ccccc2C(=O)O)cc(C(=O)Nc2ccccc2C(=O)O)c1)c1ccccc1,42*,4,0,24,18,7
O=C1[C@H](c2ccccc2)[C@@H](c2ccccc2)N1c1ccncc1,1,-4,0,4,1,-1
O=C1C(=Cc2cn(-c3ccccc3)nc2-c2ccc(OCc3ccccc3)cc2)SC(=S)N1CCS(=O)(=O)O,90*,·,88*,50*,10,-59
COc1ccc2[nH]c3nc(SCc4nnc(-c5ccc(C)cc5)o4)nnc3c2c1,-1,-5,6,8,4,56*
COc1cc2[nH]c(C(=O)N3CCN(c4ccccc4F)CC3)cc2c(OC)c1OC,-9,-7,0,-5,2,1
CCOc1ccc(C(=O)COC(=O)c2nc3nccc(C)n3n2)cc1,4,-8,-3,1,2,-5
CCOC(=O)c1sc(N=NC2=C(O)CCCC2=O)c(C(=O)OCC)c1C,-29,26,39,38*,4,18
CCNC(=O)N1C[C@H]2CON(C)[C@H]2C[C@H]1c1ccccc1Br,0,·,-1,-7,2,1
COc1ccccc1NC(=O)COC(=O)/C=C/c1ccc(OC)c(OC)c1,-15,-7,0,2,1,2
COc1ccc(S(=O)(=O)N2CCN(Cc3cccc(F)c3)CC2)cc1,3,3,1,-5,0,2
COc1cccc(OC)c1NC(=O)c1nc2c(nnn2Cc2ccccc2Cl)c(=O)[nH]1,0,-12,-1,15,-3,0
Cc1ccccc1C1=C/C(=C(\SS/C(C(=O)c2ccc(OCC(=O)O)c(Cl)c2Cl)=C2\C=C(c3ccccc3C)SS2)C(=O)c2ccc(OCC(=O)O)c(Cl)c2Cl)SS1,116*,10,73*,28,15,47
N#C/C(=C\c1cc([N+](=O)[O-])c(N2CCCCC2)cc1N1CCCCC1)c1nn(-c2ccccc2)c(N)c1C#N,-7,-7,5,42*,1,-5
O=C(NC1CCCC1)C(C1CC1)n1c(-c2ccncc2)nc2ccccc21 (centres undefined),-2,·,0,·,·,·
SMILES,SUMO1 PPI mod,Scp-1 inhibitor,LMPTP inh,NadD inh,STEP inh,DNMT1 inh
Cc1cccc(NC(=O)CNC(=O)Cn2ncc(Cl)c(Cl)c2=O)c1C,11,93*,12,3,8,83*
N=c1c(C(=O)NCc2ccco2)cc2c(=O)n3ccccc3nc2n1Cc1ccc(Cl)cc1,4,16,52*,26,5,23
CCOC(=O)C1CCN(S(=O)(=O)c2ccc(CN3C(=O)c4cccnc4C3=O)cc2)CC1,-19,-3,0,-5,2,3
CC(C)(C)C1CCC(OCC(O)CN2CCCC2)CC1 (centres undefined),0,-9,-1,-2,3,0
CCOC(=O)/C(=C\c1cccc(O)c1)c1nc2sc(C)c(C)c2c(=O)[nH]1,-1,4,7,2,85*,-8
COCCCNC(=S)N1CCN(S(=O)(=O)c2ccc(OC)cc2)CC1,5,9,-1,-3,2,-3
Cc1cccc(C)c1NC(=O)C1(C)CN(S(C)(=O)=O)CC(=O)N1C1CC1 (centres undefined),-2,·,0,·,·,·
O=C(COC(=O)c1ccc([N+](=O)[O-])s1)c1ccc[nH]1,14,15,1,1,-6,50*
COc1cccc(C(C)(O)c2nc(-c3cccc(C#N)c3)cs2)c1 (centres undefined),6,·,0,-4,-2,-1
CCCNC(=O)C1(C)CCN(C(=O)COCc2ccccc2)C1 (centres undefined),-3,·,-2,1,-1,-1
CCC1=NN2C(=N)/C(=C/c3ccc(OS(=O)(=O)c4ccccc4)c(OC)c3)C(=O)N=C2S1,17,-1,1,82*,1,3
Fc1cccc2sc(Nc3nnc(-c4ccccc4)o3)nc12,12,51*,32,6,8,-1
COc1cccc(-c2cccc(-c3nc(C(=O)NCc4ccc(Oc5ccccc5)cc4)cc4c3[C@H](CCO)N(S(=O)C(C)(C)C)C4)c2)c1 (some centres undefined),-31,·,2,31*,5,-40
Cc1cc(C)cc(N=C2NC(=O)/C(=C/c3cccs3)S2)c1,-7,20,2,6,-1,-2
Cc1cc(-c2nn3c(-c4ccccc4)nnc3s2)c2ccccc2n1,2,-4,3,0,2,8
CCc1ccc(/C=C2\SC(=S)N(CCCC(=O)Nc3ccc(C(=O)O)cc3)C2=O)cc1,-24,9,64*,26,16,1
O=C(CSc1nnc(NC2CCCCC2)s1)Nc1ccc2c(c1)C(=O)c1ccccc1C2=O,-12,9,4,46*,1,-2
Cc1ccc(NC2=Nc3ccccc3N3C2=Nc2c(c(C)nn2-c2ccccc2)C3c2ccc(O)c(O)c2)cc1 (centres undefined),-1,0,1,61*,-2,-7
O=C(OCC(=O)N1CCN(c2ccc(F)cc2)CC1)c1cnc2ccccc2n1,-41,-2,-1,11,2,-2
COc1ccccc1CNc1nc(-c2cc(C)n(C)c2C)cs1,-1,3,11,30*,-2,76*
